Experimental data reported in ChEMBL document CHEMBL1629456, “ApoA-I mimetic peptides promote pre-β HDL formation in vivo causing remodeling of HDL and triglyceride accumulation at higher dose” (Bioorg Med Chem, 2010).
Active and inactive are the calls of the source. The rule behind the calls is not given here. *1 amine or outer side, *2 acyl side, *3 side chain or, on linkers, in order; H or OH if unused. Where a SMILES comes first, the peptide text is derived from it. [ ]: non-standard residue; d: D form. Gly(oct-7-en-1-yl) = C=CCCCCCC[C@H](N)C(=O)O; Ala(5-hexenyl) = C=CCCCCC[C@H](N)C(=O)O; dNle(6-vinyl) = C=CCCCC[C@@H](N)C(=O)O; Gly(octyl) = CCCCCCCC[C@H](N)C(=O)O; X1 = CCCCCCC[C@H](N[*:1])C(=O)[*:2]

What was measured:
[1] = target: Phospholipid-transporting ATPase ABCA1 (Mus musculus, UniProt P41233); assay: Induction of ABCA1-mediated [3H]cholesterol efflux in mouse RAW 264.7 macrophages after 24 hrs
[2] = Plasma concentration in C57/BL6 mouse at 60 mg/kg, sc after 3 hrs; format: ADME, organism-based, C57Bl/6; design: dose 60 mg/kg, route subcutaneous
Method in brief: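 Male C57Bl/6 mice were dosed subcutaneously with peptide in 50 mM mannitol/PBS. Serum was taken by cardiac puncture, and peptide was measured by LC–MS/MS after acetonitrile protein precipitation.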

[3] = target: Lipoprotein lipase (Bos taurus) (UniProt P11151); assay: Inhibition of Lipoprotein lipase in vitro
Plasma = assay: Induction of pre-beta HDL formation in human plasma after 2 hrs by ELISA; format: functional, cell-free
Method in brief: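 Increasing peptide concentrations were incubated with normal human plasma at 37 °C for 2 h. Pre-β HDL was quantified by a commercial human pre-β HDL ELISA.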

Phospholipid-transporting ATPase ABCA1, sequence (P41233 whole entry): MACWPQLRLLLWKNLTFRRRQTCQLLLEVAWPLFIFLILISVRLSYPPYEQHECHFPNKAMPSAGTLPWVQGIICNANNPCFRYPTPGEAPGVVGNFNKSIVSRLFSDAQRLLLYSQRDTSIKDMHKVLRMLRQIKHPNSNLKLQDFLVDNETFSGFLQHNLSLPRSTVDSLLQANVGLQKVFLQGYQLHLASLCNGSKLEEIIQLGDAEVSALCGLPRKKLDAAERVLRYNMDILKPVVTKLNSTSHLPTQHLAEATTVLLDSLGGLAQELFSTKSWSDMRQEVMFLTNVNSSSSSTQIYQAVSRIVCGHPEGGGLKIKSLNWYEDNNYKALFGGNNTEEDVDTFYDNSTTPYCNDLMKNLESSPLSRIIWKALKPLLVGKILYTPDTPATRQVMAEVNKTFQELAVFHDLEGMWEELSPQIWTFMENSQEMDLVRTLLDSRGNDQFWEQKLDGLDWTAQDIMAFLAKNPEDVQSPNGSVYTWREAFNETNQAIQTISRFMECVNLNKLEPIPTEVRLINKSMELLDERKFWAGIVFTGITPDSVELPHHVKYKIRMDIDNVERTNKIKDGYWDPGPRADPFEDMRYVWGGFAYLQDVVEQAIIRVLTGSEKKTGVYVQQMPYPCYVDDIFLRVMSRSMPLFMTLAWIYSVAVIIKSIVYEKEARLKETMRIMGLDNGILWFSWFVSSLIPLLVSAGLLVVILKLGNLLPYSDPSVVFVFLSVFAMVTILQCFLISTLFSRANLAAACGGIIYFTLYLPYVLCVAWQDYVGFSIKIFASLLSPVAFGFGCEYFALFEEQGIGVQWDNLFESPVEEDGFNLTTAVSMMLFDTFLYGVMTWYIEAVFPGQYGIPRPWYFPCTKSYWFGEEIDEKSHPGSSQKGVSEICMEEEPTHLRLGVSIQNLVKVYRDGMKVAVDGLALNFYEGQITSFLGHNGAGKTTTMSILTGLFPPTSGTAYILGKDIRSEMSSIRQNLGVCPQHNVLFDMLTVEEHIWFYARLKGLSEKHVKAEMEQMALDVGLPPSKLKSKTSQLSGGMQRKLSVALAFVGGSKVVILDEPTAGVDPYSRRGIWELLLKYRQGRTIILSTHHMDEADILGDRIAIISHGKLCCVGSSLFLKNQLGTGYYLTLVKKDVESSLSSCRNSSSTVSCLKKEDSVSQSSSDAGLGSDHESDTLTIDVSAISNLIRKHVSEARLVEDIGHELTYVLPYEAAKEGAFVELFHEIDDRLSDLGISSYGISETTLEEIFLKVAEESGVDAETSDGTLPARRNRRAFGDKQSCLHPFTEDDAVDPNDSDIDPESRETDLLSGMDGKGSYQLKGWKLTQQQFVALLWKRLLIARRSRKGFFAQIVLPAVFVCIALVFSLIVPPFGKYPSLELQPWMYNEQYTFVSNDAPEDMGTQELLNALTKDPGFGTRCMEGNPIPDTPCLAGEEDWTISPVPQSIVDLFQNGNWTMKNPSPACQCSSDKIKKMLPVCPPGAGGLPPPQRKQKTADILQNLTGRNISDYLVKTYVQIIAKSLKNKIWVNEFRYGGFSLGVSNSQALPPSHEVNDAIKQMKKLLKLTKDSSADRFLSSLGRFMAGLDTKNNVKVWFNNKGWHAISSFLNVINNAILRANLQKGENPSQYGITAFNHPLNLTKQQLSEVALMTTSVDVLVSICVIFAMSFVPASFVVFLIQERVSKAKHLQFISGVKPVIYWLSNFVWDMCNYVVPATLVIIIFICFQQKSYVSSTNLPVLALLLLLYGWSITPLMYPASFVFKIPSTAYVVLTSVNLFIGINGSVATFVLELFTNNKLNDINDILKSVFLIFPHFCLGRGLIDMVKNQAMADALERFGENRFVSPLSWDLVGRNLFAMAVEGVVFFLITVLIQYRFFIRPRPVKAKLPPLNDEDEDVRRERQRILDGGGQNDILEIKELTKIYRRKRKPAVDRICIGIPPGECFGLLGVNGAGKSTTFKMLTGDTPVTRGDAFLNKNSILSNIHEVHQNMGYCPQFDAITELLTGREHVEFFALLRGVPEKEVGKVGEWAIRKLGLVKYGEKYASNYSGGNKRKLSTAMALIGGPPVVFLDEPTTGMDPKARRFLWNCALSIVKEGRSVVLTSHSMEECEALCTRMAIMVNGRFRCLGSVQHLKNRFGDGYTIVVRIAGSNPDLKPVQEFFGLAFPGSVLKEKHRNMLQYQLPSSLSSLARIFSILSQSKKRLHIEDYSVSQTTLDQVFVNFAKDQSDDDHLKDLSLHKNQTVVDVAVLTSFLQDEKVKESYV

Compound | EC50 [1] [µM] | other results
C=CCCCCCC[C@H](NC(=O)[C@H](CCC(=O)O)NC(=O)[C@H](CC(N)=O)NC(=O)[C@H](CC(C)C)NC(=O)[C@H](CCCCN)NC(=O)[C@H](CCC(=O)O)NC(=O)[C@H](CCCNC(=N)N)NC(=O)[C@H](Cc1ccccc1)NC(=O)[C@H](CCC(=O)O)NC(=O)[C@H](CC(=O)O)NC(=O)[C@H](CC(C)C)NC(=O)[C@@H](NC(=O)[C@@H]1CCCN1C(C)=O)C(C)C)C(=O)N[C@@H](CC(C)C)C(=O)N[C@@H](CCC(=O)O)C(=O)N[C@@H](C)C(=O)N[C@@H](CC(C)C)C(=O)N[C@@H](CCCCN)C(=O)N[C@@H](CCC(N)=O)C(=O)N[C@@H](CCCCN)C(=O)N[C@@H](CC(C)C)C(=O)N[C@@H](CCCCN)C(N)=O (Ac-PVLDEFREKLNE[Gly(oct-7-en-1-yl)]LEALKQKLK-NH2) |  | Activity (Plasma): Dose-dependent effect
CCCCCCC[C@H](NC(=O)[C@H](CCC(=O)O)NC(=O)[C@H](CC(N)=O)NC(=O)[C@H](CC(C)C)NC(=O)[C@H](CCCCN)NC(=O)[C@H](CCC(=O)O)NC(=O)[C@H](CCCNC(=N)N)NC(=O)[C@H](Cc1ccccc1)NC(=O)[C@H](CCC(=O)O)NC(=O)[C@H](CC(=O)O)NC(=O)[C@H](CC(C)C)NC(=O)[C@@H](NC(=O)[C@@H]1CCCN1C(C)=O)C(C)C)C(=O)N[C@@H](CC(C)C)C(=O)N[C@@H](CCC(=O)O)C(=O)N[C@@H](C)C(=O)N[C@@H](CC(C)C)C(=O)N[C@@H](CCCCN)C(=O)N[C@@H](CCC(N)=O)C(=O)N[C@@H](CCCCN)C(=O)N[C@@H](CC(C)C)C(=O)N[C@@H](CCCCN)C(N)=O (Ac-PVLDEFREKLNE[X1]LEALKQKLK-NH2) |  | Activity (Plasma): Dose-dependent effect
C=CCCCCC[C@H](NC(=O)[C@H](CCC(=O)O)NC(=O)[C@H](CC(N)=O)NC(=O)[C@H](CC(C)C)NC(=O)[C@H](CCCCN)NC(=O)[C@H](CCC(=O)O)NC(=O)[C@H](CCCNC(=N)N)NC(=O)[C@H](Cc1ccccc1)NC(=O)[C@H](CCC(=O)O)NC(=O)[C@H](CC(=O)O)NC(=O)[C@H](CC(C)C)NC(=O)[C@H](CCCCCC=C)NC(=O)[C@@H]1CCCN1C(C)=O)C(=O)N[C@@H](CC(C)C)C(=O)N[C@@H](CCC(=O)O)C(=O)N[C@@H](C)C(=O)N[C@@H](CC(C)C)C(=O)N[C@@H](CCCCN)C(=O)N[C@@H](CCC(N)=O)C(=O)N[C@@H](CCCCN)C(=O)N[C@@H](CC(C)C)C(=O)N[C@@H](CCCCN)C(N)=O (Ac-P[Ala(5-hexenyl)]LDEFREKLNE[Ala(5-hexenyl)]LEALKQKLK-NH2) |  | Activity (Plasma): inactive
C=CCCCCC[C@H](NC(=O)[C@H](CCC(N)=O)NC(=O)[C@H](CCCCN)NC(=O)[C@H](CC(C)C)NC(=O)[C@H](C)NC(=O)[C@H](CCC(=O)O)NC(=O)[C@H](CC(C)C)NC(=O)[C@H](CCC(=O)O)NC(=O)[C@H](CCC(=O)O)NC(=O)[C@H](CC(N)=O)NC(=O)[C@H](CC(C)C)NC(=O)[C@H](CCCCN)NC(=O)[C@H](CCC(=O)O)NC(=O)[C@H](CCCNC(=N)N)NC(=O)[C@H](Cc1ccccc1)NC(=O)[C@H](CCC(=O)O)NC(=O)[C@H](CC(=O)O)NC(=O)[C@H](CC(C)C)NC(=O)[C@@H](NC(=O)[C@@H]1CCCN1C(C)=O)C(C)C)C(=O)N[C@@H](CC(C)C)C(=O)N[C@@H](CCCCN)C(N)=O | > 100 | 
C=CCCCC[C@H](NC(=O)[C@H](CCC(=O)O)NC(=O)[C@H](CCCN=C(N)N)NC(=O)[C@H](Cc1ccccc1)NC(=O)[C@H](CCC(=O)O)NC(=O)[C@H](CC(=O)O)NC(=O)[C@H](CC(C)C)NC(=O)[C@@H](NC(=O)[C@@H]1CCCN1C(C)=O)C(C)C)C(=O)N[C@@H](CC(C)C)C(=O)N[C@@H](CC(N)=O)C(=O)N[C@@H](CCC(=O)O)C(=O)N[C@@H](CCC(=O)O)C(=O)N[C@@H](CC(C)C)C(=O)N[C@@H](CCC(=O)O)C(=O)N[C@@H](C)C(=O)N[C@@H](CC(C)C)C(=O)N[C@@H](CCCCN)C(=O)N[C@@H](CCC(N)=O)C(=O)N[C@@H](CCCCN)C(=O)N[C@@H](CC(C)C)C(=O)N[C@@H](CCCCN)C(N)=O | > 100 | 
C=CCCCC[C@@H](NC(=O)[C@H](CCCCN)NC(=O)[C@H](CCC(=O)O)NC(=O)[C@H](CCCNC(=N)N)NC(=O)[C@H](Cc1ccccc1)NC(=O)[C@H](CCC(=O)O)NC(=O)[C@H](CC(=O)O)NC(=O)[C@H](CC(C)C)NC(=O)[C@@H](NC(=O)[C@@H]1CCCN1C(C)=O)C(C)C)C(=O)N[C@@H](CC(N)=O)C(=O)N[C@@H](CCC(=O)O)C(=O)N[C@@H](CCC(=O)O)C(=O)N[C@@H](CC(C)C)C(=O)N[C@@H](CCC(=O)O)C(=O)N[C@@H](C)C(=O)N[C@@H](CC(C)C)C(=O)N[C@@H](CCCCN)C(=O)N[C@@H](CCC(N)=O)C(=O)N[C@@H](CCCCN)C(=O)N[C@@H](CC(C)C)C(=O)N[C@@H](CCCCN)C(N)=O | > 100 | 
C=CCCCCC[C@H](NC(=O)[C@H](CCC(=O)O)NC(=O)[C@H](CCCN=C(N)N)NC(=O)[C@H](Cc1ccccc1)NC(=O)[C@H](CCC(=O)O)NC(=O)[C@H](CC(=O)O)NC(=O)[C@H](CC(C)C)NC(=O)[C@@H](NC(=O)[C@@H]1CCCN1C(C)=O)C(C)C)C(=O)N[C@@H](CC(C)C)C(=O)N[C@@H](CC(N)=O)C(=O)N[C@@H](CCC(=O)O)C(=O)N[C@@H](CCC(=O)O)C(=O)N[C@@H](CC(C)C)C(=O)N[C@@H](CCC(=O)O)C(=O)N[C@@H](C)C(=O)N[C@@H](CC(C)C)C(=O)N[C@@H](CCCCN)C(=O)N[C@@H](CCC(N)=O)C(=O)N[C@@H](CCCCN)C(=O)N[C@@H](CC(C)C)C(=O)N[C@@H](CCCCN)C(N)=O | > 100 | 

Now from value to compound, other results behind:

EC50 [1] [µM] | Compound | other results
0.7 | CCCCCCCC[C@H](NC(=O)[C@H](CCC(=O)O)NC(=O)[C@H](CC(N)=O)NC(=O)[C@H](CC(C)C)NC(=O)[C@H](CCCCN)NC(=O)[C@H](CCC(=O)O)NC(=O)[C@H](CCCN=C(N)N)NC(=O)[C@H](Cc1ccccc1)NC(=O)[C@H](CCC(=O)O)NC(=O)[C@H](CC(=O)O)NC(=O)[C@H](CC(C)C)NC(=O)[C@@H](NC(=O)[C@@H]1CCCN1C(C)=O)C(C)C)C(=O)N[C@@H](CC(C)C)C(=O)N[C@@H](CCC(=O)O)C(=O)N[C@@H](C)C(=O)N[C@@H](CC(C)C)C(=O)N[C@@H](CCCCN)C(=O)N[C@@H](CCC(N)=O)C(=O)N[C@@H](CCCCN)C(=O)N[C@@H](CC(C)C)C(=O)N[C@@H](CCCCN)C(N)=O (Ac-PVLDEFREKLNE[Gly(octyl)]LEALKQKLK-NH2) | concentration at 3 h [2]: 188 µM
2 | CC(=O)N[C@H](CC(=O)O)C(=O)N[C@H](Cc1c[nH]c2ccccc12)C(=O)N[C@H](Cc1ccccc1)C(=O)N[C@H](CCCCN)C(=O)N[C@H](C)C(=O)N[C@H](Cc1ccccc1)C(=O)N[C@H](Cc1ccc(O)cc1)C(=O)N[C@H](CC(=O)O)C(=O)N[C@H](CCCCN)C(=O)N[C@@H](C(=O)N[C@H](C)C(=O)N[C@H](CCC(=O)O)C(=O)N[C@H](CCCCN)C(=O)N[C@H](Cc1ccccc1)C(=O)N[C@H](CCCCN)C(=O)N[C@H](CCC(=O)O)C(=O)N[C@H](C)C(=O)N[C@H](Cc1ccccc1)C(N)=O)C(C)C (Ac-[dD][dW][dF][dK][dA][dF][dY][dD][dK][dV][dA][dE][dK][dF][dK][dE][dA][dF]-NH2) | IC50 [3]: 24 µM
> 100 | Ac-PVLDEFREKLNEELEALKQKLK-NH2 | concentration at 3 h [2]: 0.33 µM
0.8 | C=CCCCCC[C@H](NC(=O)[C@H](CCC(=O)O)NC(=O)[C@H](CC(N)=O)NC(=O)[C@H](CC(C)C)NC(=O)[C@H](CCCCN)NC(=O)[C@H](CCC(=O)O)NC(=O)[C@H](CCCN=C(N)N)NC(=O)[C@@H](CCCCC=C)NC(=O)[C@H](CCC(=O)O)NC(=O)[C@H](CC(=O)O)NC(=O)[C@H](CC(C)C)NC(=O)[C@@H](NC(=O)[C@@H]1CCCN1C(C)=O)C(C)C)C(=O)N[C@@H](CC(C)C)C(=O)N[C@@H](CCC(=O)O)C(=O)N[C@@H](C)C(=O)N[C@@H](CC(C)C)C(=O)N[C@@H](CCCCN)C(=O)N[C@@H](CCC(N)=O)C(=O)N[C@@H](CCCCN)C(=O)N[C@@H](CC(C)C)C(=O)N[C@@H](CCCCN)C(N)=O (Ac-PVLDE[dNle(6-vinyl)]REKLNE[Ala(5-hexenyl)]LEALKQKLK-NH2) | concentration at 3 h [2]: 116 µM
> 100 | C=CCCCC[C@H](NC(=O)[C@H](CCCCN)NC(=O)[C@H](CCC(=O)O)NC(=O)[C@H](CCCN=C(N)N)NC(=O)[C@H](Cc1ccccc1)NC(=O)[C@H](CCC(=O)O)NC(=O)[C@H](CC(=O)O)NC(=O)[C@H](CC(C)C)NC(=O)[C@@H](NC(=O)[C@@H]1CCCN1C(C)=O)C(C)C)C(=O)N[C@@H](CC(N)=O)C(=O)N[C@@H](CCC(=O)O)C(=O)N[C@@H](CCC(=O)O)C(=O)N[C@@H](CC(C)C)C(=O)N[C@@H](CCC(=O)O)C(=O)N[C@@H](C)C(=O)N[C@@H](CC(C)C)C(=O)N[C@@H](CCCCN)C(=O)N[C@@H](CCC(N)=O)C(=O)N[C@@H](CCCCN)C(=O)N[C@@H](CC(C)C)C(=O)N[C@@H](CCCCN)C(N)=O | 
0.6 | CCCCCCCC[C@H](NC(=O)[C@H](CCC(=O)O)NC(=O)[C@H](CC(N)=O)NC(=O)[C@H](CC(C)C)NC(=O)[C@H](CCCCN)NC(=O)[C@H](CCC(=O)O)NC(=O)[C@H](CCCNC(=N)N)NC(=O)[C@H](CCCCCCCC)NC(=O)[C@H](CCC(=O)O)NC(=O)[C@H](CC(=O)O)NC(=O)[C@H](CC(C)C)NC(=O)[C@@H](NC(=O)[C@@H]1CCCN1C(C)=O)C(C)C)C(=O)N[C@@H](CC(C)C)C(=O)N[C@@H](CCC(=O)O)C(=O)N[C@@H](C)C(=O)N[C@@H](CC(C)C)C(=O)N[C@@H](CCCCN)C(=O)N[C@@H](CCC(N)=O)C(=O)N[C@@H](CCCCN)C(=O)N[C@@H](CC(C)C)C(=O)N[C@@H](CCCCN)C(N)=O (Ac-PVLDE[Gly(octyl)]REKLNE[Gly(octyl)]LEALKQKLK-NH2) | 
